Data published in ChEMBL document CHEMBL4732095, “Novel naphthylamide derivatives as dual-target antifungal inhibitors: Design, synthesis and biological evaluation” (Eur J Med Chem, 2021).
Calls of active or inactive are those of the source. No cut-off for these calls is given here.

What was measured:
Nakaseomyces glabratus = test: Antifungal activity against Candida glabrata ATCC 0001 assessed as inhibition of microbial growth by NCCLS protocol based method; type: functional
How it was run: (§1)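 Broth MIC50 determined following NCCLS guidelines in Sabouraud medium, with fungal suspension in 24-well format. Compound tested at 0.0625, 0.125, 0.5, 1, 2, 4, 8 and 16 μg/mL. Plates cultured statically at 35 °C. MIC50 is the lowest concentration giving 50% growth inhibition. Naftifine and fluconazole served as positive controls.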

Candida albicans [1] = test: Antifungal activity against Candida albicans ATCC 10231 assessed as inhibition of microbial growth by NCCLS protocol based method; type: functional; how it was run: as §1
Pichia kudriavzevii = test: Antifungal activity against Candida krusei ATCC 6258 assessed as inhibition of microbial growth by NCCLS protocol based method; type: functional; how it was run: as §1
Aspergillus fumigatus = test: Antifungal activity against Aspergillus fumigatus KM8001 assessed as inhibition of microbial growth by NCCLS protocol based method; type: functional; how it was run: as §1
Candida tropicalis = test: Antifungal activity against Candida tropicalis ATCC 1369 assessed as inhibition of microbial growth by NCCLS protocol based method; type: functional; how it was run: as §1
[2] = target: T1, Lanosterol 14-alpha demethylase (Candida albicans (strain SC5314 / ATCC MYA-2876) (Yeast), UniProt P10613); test: Inhibition of CYP51 in Candida albicans ATCC SC5314 assessed as unknown sterol level at 0.125 ug/ml incubated for 48 hrs by LC/MS analysis; parameters: scale not given: the % may be the effect or the level left; settings: candida albicans sc5314, 48 h, at 0.125 µg/mL
How it was run: (§2)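 C. albicans ATCC SC5314 cells exposed to drug at 0.125, 0.5 or 4 μg/mL for 48 h, alongside an untreated control. Sterols were extracted and analysed by LC-MS. Ergosterol, squalene, lanosterol, eburicol and unknown sterols are each given as % of total sterols, calculated from the peak area ratio of each component.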

Candida albicans [3] = test: Antifungal activity against Candida albicans ATCC SC5314 assessed as decrease in fungal cell density at 10 nM/mL by polarizing microscopy; type: functional, organism-based; settings: dose 10.0 nmol/ml
How it was run: (§3)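 C. albicans ATCC SC5314 observed by polarizing microscopy over treatment time. Untreated, fluconazole- and naftifine-treated control groups were included. Cell density, dividing cells and cell fracture were assessed, with cell counts taken per field.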

Candida albicans [4] = test: Antifungal activity against fluconazole-resistant Candida albicans 632 assessed as inhibition of microbial growth by NCCLS protocol based method; type: functional
[5] = target: T1, Lanosterol 14-alpha demethylase; test: Inhibition of CYP51 in Candida albicans ATCC SC5314 assessed as unknown sterol level at 4 ug/ml incubated for 48 hrs by LC/MS analysis; parameters: scale not given: the % may be the effect or the level left; settings: candida albicans sc5314, 48 h, at 4 µg/mL
How it was run: (§4)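 C. albicans SC5314 cells exposed to compound (0.125, 0.5 or 4 μg/mL) for 48 h alongside untreated and naftifine/fluconazole-treated groups; sterol fraction analysed by LC-MS; each component expressed as percent of total sterols from peak area ratios.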

[6] = target: T1, Lanosterol 14-alpha demethylase; test: Inhibition of CYP51 in Candida albicans ATCC SC5314 assessed as unknown sterol level at 0.5 ug/ml incubated for 48 hrs by LC/MS analysis; parameters: scale not given: the % may be the effect or the level left; settings: candida albicans sc5314, 48 h, at 0.5 µg/mL; how it was run: as §4
[7] = target: T1, Lanosterol 14-alpha demethylase; test: Inhibition of CYP51 in Candida albicans ATCC SC5314 assessed as squalene level at 4 ug/ml incubated for 48 hrs by LC/MS analysis; parameters: scale not given: the % may be the effect or the level left; settings: candida albicans sc5314, 48 h, at 4 µg/mL; how it was run: as §4
Candida albicans [8] = test: Antifungal activity against fluconazole-resistant Candida albicans CaR assessed as inhibition of microbial growth by NCCLS protocol based method; type: functional
[9] = target: T1, Lanosterol 14-alpha demethylase; test: Inhibition of CYP51 in Candida albicans ATCC SC5314 assessed as lanosterol level at 0.5 ug/ml incubated for 48 hrs by LC/MS analysis; parameters: scale not given: the % may be the effect or the level left; settings: candida albicans sc5314, 48 h, at 0.5 µg/mL; how it was run: as §4
Candida albicans [10] = test: Antifungal activity against fluconazole-resistant Candida albicans 904 assessed as inhibition of microbial growth by NCCLS protocol based method; type: functional
Candida albicans [11] = test: Antifungal activity against Candida albicans ATCC SC5314 assessed as reduction in cell division at 10 nM/mL by polarizing microscopy; type: functional, organism-based; settings: dose 10.0 nmol/ml; how it was run: as §3
Candida albicans [12] = test: Antifungal activity against fluconazole-resistant Candida albicans 17# assessed as inhibition of microbial growth by NCCLS protocol based method; type: functional
[13] = target: T1, Lanosterol 14-alpha demethylase; test: Inhibition of CYP51 in Candida albicans ATCC SC5314 assessed as ergosterol level at 0.5 ug/ml incubated for 48 hrs by LC/MS analysis (reference value: 95.1 %); parameters: scale not given: the % may be the effect or the level left; settings: candida albicans sc5314, 48 h, at 0.5 µg/mL; how it was run: as §4
[14] = target: T1, Lanosterol 14-alpha demethylase; test: Inhibition of CYP51 in Candida albicans ATCC SC5314 assessed as lanosterol level at 0.125 ug/ml incubated for 48 hrs by LC/MS analysis; parameters: scale not given: the % may be the effect or the level left; settings: candida albicans sc5314, 48 h, at 0.125 µg/mL; how it was run: as §2
Candida albicans [15] = test: Antifungal activity against fluconazole-resistant Candida albicans 901 assessed as inhibition of microbial growth by NCCLS protocol based method; type: functional
[16] = target: T1, Lanosterol 14-alpha demethylase; test: Inhibition of Candida albicans ATCC SC5314 CYP51 incubated for 30 mins by HPLC method
[17] = target: T1, Lanosterol 14-alpha demethylase; test: Inhibition of CYP51 in Candida albicans ATCC SC5314 assessed as ergosterol level at 0.125 ug/ml incubated for 48 hrs by LC/MS analysis (reference value: 95.1 %); parameters: scale not given: the % may be the effect or the level left; settings: candida albicans sc5314, 48 h, at 0.125 µg/mL; how it was run: as §2
[18] = target: T1, Lanosterol 14-alpha demethylase; test: Inhibition of CYP51 in Candida albicans ATCC SC5314 assessed as eburicol level at 0.125 ug/ml incubated for 48 hrs by LC/MS analysis (reference value: 1.4 %); parameters: scale not given: the % may be the effect or the level left; settings: candida albicans sc5314, 48 h, at 0.125 µg/mL; how it was run: as §2
[19] = target: T1, Lanosterol 14-alpha demethylase; test: Inhibition of CYP51 in Candida albicans ATCC SC5314 assessed as eburicol level at 0.5 ug/ml incubated for 48 hrs by LC/MS analysis (reference value: 1.4 %); parameters: scale not given: the % may be the effect or the level left; settings: candida albicans sc5314, 48 h, at 0.5 µg/mL; how it was run: as §4
[20] = target: T1, Lanosterol 14-alpha demethylase; test: Inhibition of CYP51 in Candida albicans ATCC SC5314 assessed as eburicol level at 4 ug/ml incubated for 48 hrs by LC/MS analysis (reference value: 1.4 %); parameters: scale not given: the % may be the effect or the level left; settings: candida albicans sc5314, 48 h, at 4 µg/mL; how it was run: as §4
[21] = target: T1, Lanosterol 14-alpha demethylase; test: Inhibition of CYP51 in Candida albicans ATCC SC5314 assessed as lanosterol level at 4 ug/ml incubated for 48 hrs by LC/MS analysis; parameters: scale not given: the % may be the effect or the level left; settings: candida albicans sc5314, 48 h, at 4 µg/mL; how it was run: as §4
Candida albicans [22] = test: Antifungal activity against Candida albicans ATCC SC5314 assessed as induction of cell fracture at 10 nM/mL by polarizing microscopy; type: functional, organism-based; settings: dose 10.0 nmol/ml; how it was run: as §3
[23] = target: T1, Lanosterol 14-alpha demethylase; test: Inhibition of CYP51 in Candida albicans ATCC SC5314 assessed as ergosterol level at 4 ug/ml incubated for 48 hrs by LC/MS analysis (reference value: 95.1 %); parameters: scale not given: the % may be the effect or the level left; settings: candida albicans sc5314, 48 h, at 4 µg/mL; how it was run: as §4

T1 sequence (P10613 whole entry): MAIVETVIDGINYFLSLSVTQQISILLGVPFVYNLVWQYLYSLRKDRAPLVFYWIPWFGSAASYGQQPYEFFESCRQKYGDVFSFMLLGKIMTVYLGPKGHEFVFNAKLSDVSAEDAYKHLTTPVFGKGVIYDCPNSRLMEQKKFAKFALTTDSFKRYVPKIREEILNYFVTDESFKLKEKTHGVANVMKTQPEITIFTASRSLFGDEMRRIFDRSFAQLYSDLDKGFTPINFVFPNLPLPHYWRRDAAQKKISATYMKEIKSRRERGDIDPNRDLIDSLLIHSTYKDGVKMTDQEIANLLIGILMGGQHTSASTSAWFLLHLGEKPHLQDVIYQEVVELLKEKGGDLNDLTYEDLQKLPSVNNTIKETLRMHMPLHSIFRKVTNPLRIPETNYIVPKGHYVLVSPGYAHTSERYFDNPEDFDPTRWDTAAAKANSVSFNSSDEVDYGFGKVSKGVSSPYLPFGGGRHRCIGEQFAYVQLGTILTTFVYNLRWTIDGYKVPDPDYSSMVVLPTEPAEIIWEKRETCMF

In the case of `O=C(NC(Cn1ccnc1)C(=O)NC1CCCCC1)c1cccc2ccccc12` (configuration not stated), the MIC50 (Nakaseomyces glabratus) is reported as 0.25 µg/mL, the MIC50 (Candida albicans [1]) is reported as 0.5 µg/mL and the MIC50 (Pichia kudriavzevii) is reported as 0.5 µg/mL. For the same molecule, the MIC50 (Aspergillus fumigatus) was > 16 µg/mL and the MIC50 (Candida tropicalis) was 1 µg/mL.
Molecule `CN(CC(=O)NCc1ccncc1)C(=O)c1cccc2ccccc12` has an MIC50 (Nakaseomyces glabratus) of 1 µg/mL, an MIC50 (Candida albicans [1]) of 1 µg/mL and an MIC50 (Pichia kudriavzevii) of 2 µg/mL. The MIC50 (Aspergillus fumigatus) was 8 µg/mL and the MIC50 (Candida tropicalis) was 0.5 µg/mL.
`O=C(NC(Cn1ccnc1)C(=O)NCc1ccncc1)c1cccc2ccccc12` (configuration not stated) showed an MIC50 (Nakaseomyces glabratus) of 0.5 µg/mL, an MIC50 (Candida albicans [1]) of 0.25 µg/mL and an MIC50 (Pichia kudriavzevii) of 0.5 µg/mL. The MIC50 (Aspergillus fumigatus) was 8 µg/mL and the MIC50 (Candida tropicalis) was 0.25 µg/mL.
Molecule `Cc1ccc(NC(=O)C(Cn2ccnc2)NC(=O)c2ccc3ccccc3c2)cc1` (configuration not stated) has an MIC50 (Nakaseomyces glabratus) of 0.25 µg/mL, an MIC50 (Candida albicans [1]) of 0.125 µg/mL and an MIC50 (Pichia kudriavzevii) of 0.25 µg/mL. The MIC50 (Aspergillus fumigatus) was 8 µg/mL and the MIC50 (Candida tropicalis) was 0.25 µg/mL.
`OC(Cn1cncn1)(Cn1cncn1)c1ccc(F)cc1F` [FLUCONAZOLE] was tested, and the Activity [2] was 3.6%, the Activity (Candida albicans [3]) was “Active” and the MIC50 (Candida albicans [4]) was 8 µg/mL. It also gave an MIC50 (Nakaseomyces glabratus) of 0.25 µg/mL, an MIC50 (Candida albicans [1]) of 0.25 µg/mL and an Activity [5] of 5.2%. The Activity [6] was 4.7%, the Activity [7] was 1.3% and the MIC50 (Pichia kudriavzevii) was 1 µg/mL. The MIC50 (Candida albicans [8]) was > 16 µg/mL, the Activity [9] was 8.9% and the MIC50 (Candida albicans [10]) was 8 µg/mL. The Activity (Candida albicans [11]) was “Active”, the MIC50 (Candida albicans [12]) was 8 µg/mL and the Activity [13] was 43.9%. The Activity [14] was 5.1%, the MIC50 (Candida albicans [15]) was > 16 µg/mL and the IC50 [16] was 116 nM. The Activity [17] was 78.5%, the MIC50 (Aspergillus fumigatus) was > 16 µg/mL and the Activity [18] was 12.8%. The Activity [19] was 42.5%, the Activity [20] was 64.5% and the Activity [21] was 16.3%. For the same molecule, the Activity (Candida albicans [22]) was “Active”, the MIC50 (Candida tropicalis) was 0.25 µg/mL and the Activity [23] was 12.7%.
`O=C(NC(Cn1ccnc1)C(=O)NCc1ccccc1)c1cccc2ccccc12` (configuration not stated) gave an MIC50 (Nakaseomyces glabratus) of 0.5 µg/mL, an MIC50 (Candida albicans [1]) of 0.5 µg/mL and an MIC50 (Pichia kudriavzevii) of 1 µg/mL. The MIC50 (Aspergillus fumigatus) was 8 µg/mL and the MIC50 (Candida tropicalis) was 0.25 µg/mL.
